Source: ChEMBL document CHEMBL4177549, “Malonylginsenosides with Potential Antidiabetic Activities from the Flower Buds of Panax ginseng” (J Nat Prod, 2017)
Active and inactive are the calls of the source. The calls are words filed in the database; no cut-off is given here.

Tests used:
AMPK alpha2/beta1/gamma1 = AMPK alpha2/beta1/gamma1 (Homo sapiens, UniProt P54619+P54646+Q9Y478); experiment: Activation of recombinant AMPKalpha2beta1gamma1 (unknown origin) expressed in Escherichia coli BL21 in presence of CaMKKbeta (unknown origin) incubated for 45 mins in presence of substrate-1 peptide and ATP by HTRF assay
[1] = biological target: T1, AMPK alpha2/beta1/gamma1 (Homo sapiens) (UniProt P54646+P54619+Q9Y478); experiment: Activation of recombinant AMPKalpha2beta1gamma1 (unknown origin) expressed in Escherichia coli BL21 in presence of CaMKKbeta (unknown origin) incubated for 45 mins in presence of substrate-1 peptide and ATP by HTRF assay relative to untreated control
L6 [2] = experiment: Induction of glucose consumption in differentiated rat L6 cells at 20 uM incubated for 12 hrs in presence of 0.5% bovine serum albumin and low-glucose by glucose oxidase method; assay type: functional, cell-based
Summary of the method: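 L6 myoblasts were grown in high-glucose DMEM with 10% FBS and then differentiated into myotubes in 2% FBS for 4−6 days. The myotubes were treated for 12 h in low-glucose (1000 mg/L) DMEM with 0.5% BSA. Medium glucose was measured by glucose oxidase. Consumption was calculated as the glucose in cell-free blank wells minus the glucose in wells with cells.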

L6 [3] = experiment: Induction of glucose consumption in differentiated rat L6 cells at 10 uM incubated for 12 hrs in presence of 0.5% bovine serum albumin and low-glucose by glucose oxidase method; assay type: functional, cell-based
Summary of the method: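 L6 myoblasts grown in high-glucose (4500 mg/L) DMEM with 10% FBS, then differentiated to myotubes in high-glucose DMEM with 2% FBS for 4−6 days. Compound added in 0.5% BSA low-glucose (1000 mg/L) DMEM for 12 h. Medium glucose read by glucose oxidase method. Consumption calculated as cell-free blank wells minus wells with cells.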

[4] = biological target: T1, AMPK alpha2/beta1/gamma1 (Homo sapiens); experiment: Activation of recombinant AMPKalpha2beta1gamma1 (unknown origin) expressed in Escherichia coli BL21 in presence of CaMKKbeta (unknown origin) at 10 uM incubated for 45 mins in presence of substrate-1 peptide and ATP by HTRF assay relative to untreated control

Chain of AMPK alpha2/beta1/gamma1 (P54646 whole entry): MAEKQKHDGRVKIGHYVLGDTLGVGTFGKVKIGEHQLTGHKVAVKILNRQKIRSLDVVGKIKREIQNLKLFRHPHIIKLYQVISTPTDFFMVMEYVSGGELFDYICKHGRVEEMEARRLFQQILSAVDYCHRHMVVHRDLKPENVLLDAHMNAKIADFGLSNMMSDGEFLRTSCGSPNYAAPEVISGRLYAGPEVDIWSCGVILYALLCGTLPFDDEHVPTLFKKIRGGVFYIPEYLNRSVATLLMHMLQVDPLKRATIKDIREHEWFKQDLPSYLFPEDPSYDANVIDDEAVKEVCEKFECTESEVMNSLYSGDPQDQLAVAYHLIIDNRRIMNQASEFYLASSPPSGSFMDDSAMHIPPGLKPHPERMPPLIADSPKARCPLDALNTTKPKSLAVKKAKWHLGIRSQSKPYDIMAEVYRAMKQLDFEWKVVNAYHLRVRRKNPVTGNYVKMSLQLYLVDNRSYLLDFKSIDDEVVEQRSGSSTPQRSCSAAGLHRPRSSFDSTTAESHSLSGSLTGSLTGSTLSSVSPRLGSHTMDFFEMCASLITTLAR
Chain of AMPK alpha2/beta1/gamma1 (P54619 whole entry): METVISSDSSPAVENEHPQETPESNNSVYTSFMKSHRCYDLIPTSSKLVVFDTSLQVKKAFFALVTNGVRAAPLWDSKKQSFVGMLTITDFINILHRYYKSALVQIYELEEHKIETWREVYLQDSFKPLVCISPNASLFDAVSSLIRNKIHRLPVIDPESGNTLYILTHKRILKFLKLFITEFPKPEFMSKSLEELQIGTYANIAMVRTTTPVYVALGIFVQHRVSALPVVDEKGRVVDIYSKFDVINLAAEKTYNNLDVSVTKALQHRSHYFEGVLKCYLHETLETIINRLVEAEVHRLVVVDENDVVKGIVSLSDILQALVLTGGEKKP
Chain of AMPK alpha2/beta1/gamma1 (Q9Y478 whole entry): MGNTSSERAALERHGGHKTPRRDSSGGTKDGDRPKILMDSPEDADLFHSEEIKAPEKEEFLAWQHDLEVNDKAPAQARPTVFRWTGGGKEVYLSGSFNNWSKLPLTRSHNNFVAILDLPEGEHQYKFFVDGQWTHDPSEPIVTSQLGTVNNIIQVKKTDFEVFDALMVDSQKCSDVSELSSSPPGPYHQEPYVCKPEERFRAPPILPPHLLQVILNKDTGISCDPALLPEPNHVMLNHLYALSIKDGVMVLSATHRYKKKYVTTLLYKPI
T1 sequence (P54619 whole entry partner): as the sequence (P54619 whole entry) above
T1 sequence (P54646 whole entry): as the sequence (P54646 whole entry) above
T1 sequence (Q9Y478 2-270 partner limits assumed): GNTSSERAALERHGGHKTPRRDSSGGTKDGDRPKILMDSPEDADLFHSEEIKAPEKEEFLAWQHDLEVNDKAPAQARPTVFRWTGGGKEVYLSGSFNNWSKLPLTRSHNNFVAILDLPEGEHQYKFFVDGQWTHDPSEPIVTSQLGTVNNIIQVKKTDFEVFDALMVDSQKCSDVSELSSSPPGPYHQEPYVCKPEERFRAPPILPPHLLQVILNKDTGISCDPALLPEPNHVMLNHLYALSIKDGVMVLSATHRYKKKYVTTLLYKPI

CC(C)=CCC[C@](C)(O[C@@H]1O[C@H](CO[C@@H]2O[C@H](CO)[C@@H](O)[C@H](O)[C@H]2O)[C@@H](O)[C@H](O)[C@H]1O)[C@H]1CC[C@]2(C)[C@@H]1[C@H](O)C[C@@H]1[C@@]3(C)CC[C@H](O[C@@H]4O[C@H](CO)[C@@H](O)[C@H](O)[C@H]4O[C@@H]4O[C@H](CO)[C@@H](O)[C@H](O)[C@H]4O)C(C)(C)[C@@H]3CC[C@]12C [GINSENOSIDE RB1]
EC50 (AMPK alpha2/beta1/gamma1): 16.8 to 2800 nM

CC(C)=CCC[C@](C)(O[C@@H]1O[C@H](CO[C@@H]2OC[C@H](O)[C@H](O)[C@H]2O)[C@@H](O)[C@H](O)[C@H]1O)[C@H]1CC[C@]2(C)[C@@H]1[C@H](O)C[C@@H]1[C@@]3(C)CC[C@H](O[C@@H]4O[C@H](CO)[C@@H](O)[C@H](O)[C@H]4O[C@@H]4O[C@H](CO)[C@@H](OC(=O)CC(=O)O)[C@H](O)[C@H]4O)C(C)(C)[C@@H]3CC[C@]12C
EC50 (AMPK alpha2/beta1/gamma1): 16.8 to 2800 nM | fold change (FC) [1]: 1.7 to 4.7

CC(C)=CCC[C@](C)(O[C@@H]1O[C@H](CO)[C@@H](O)[C@H](O)[C@H]1O)[C@H]1CC[C@]2(C)[C@@H]1[C@H](O)C[C@@H]1[C@@]3(C)CC[C@H](O[C@@H]4O[C@H](CO)[C@@H](O)[C@H](O)[C@H]4O[C@@H]4O[C@H](COC(=O)CC(=O)O)[C@@H](O)[C@H](O)[C@H]4O)C(C)(C)[C@@H]3CC[C@]12C
EC50 (AMPK alpha2/beta1/gamma1): 16.8 to 2800 nM | fold change (FC) [1]: 1.7 to 4.7

CC(C)=CCC[C@](C)(O[C@@H]1O[C@H](CO)[C@@H](O)[C@H](O)[C@H]1O)[C@H]1CC[C@]2(C)[C@@H]1[C@H](O)C[C@@H]1[C@@]3(C)CC[C@H](O[C@@H]4O[C@H](CO)[C@@H](O)[C@H](O)[C@H]4O[C@@H]4O[C@H](CO)[C@@H](OC(=O)CC(=O)O)[C@H](O)[C@H]4O)C(C)(C)[C@@H]3CC[C@]12C
EC50 (AMPK alpha2/beta1/gamma1): 16.8 to 2800 nM | fold change (FC) [1]: 1.7 to 4.7

CC(C)=CCC[C@](C)(O[C@@H]1O[C@H](CO)[C@@H](O)[C@H](O)[C@H]1O)[C@H]1CC[C@]2(C)[C@@H]1[C@H](O)C[C@@H]1[C@@]3(C)CC[C@H](O)C(C)(C)[C@@H]3[C@@H](O[C@@H]3O[C@H](COC(=O)CC(=O)O)[C@@H](O)[C@H](O)[C@H]3O[C@@H]3O[C@@H](C)[C@H](O)[C@@H](O)[C@H]3O)C[C@]12C
Activity (L6 [2]): Active

CC(C)=CCC[C@](C)(O[C@@H]1O[C@H](CO[C@@H]2O[C@H](CO)[C@@H](O)[C@H](O)[C@H]2O)[C@@H](O)[C@H](O)[C@H]1O)[C@H]1CC[C@]2(C)[C@@H]1[C@H](O)C[C@@H]1[C@@]3(C)CC[C@H](O[C@@H]4O[C@H](CO)[C@@H](O)[C@H](O)[C@H]4O[C@@H]4O[C@H](COC(=O)CC(=O)O)[C@@H](O)[C@H](O)[C@H]4O)C(C)(C)[C@@H]3CC[C@]12C
EC50 (AMPK alpha2/beta1/gamma1): 16.8 to 2800 nM | fold change (FC) [1]: 1.7 to 4.7

CC(C)=CCC[C@](C)(O[C@@H]1O[C@H](CO[C@@H]2OC[C@H](O)[C@H](O)[C@H]2O)[C@@H](O)[C@H](O)[C@H]1O)[C@H]1CC[C@]2(C)[C@@H]1[C@H](O)C[C@@H]1[C@@]3(C)CC[C@H](O[C@@H]4O[C@H](CO)[C@@H](O)[C@H](O)[C@H]4O[C@@H]4O[C@H](CO)[C@@H](O)[C@H](O)[C@H]4O)C(C)(C)[C@@H]3CC[C@]12C [GINSENOSIDE RB2]
Activity (L6 [3]): Active | EC50 (AMPK alpha2/beta1/gamma1): 16.8 nM | fold change (FC) [1]: 4.7 | Activity (L6 [2]): Active

CC(C)=CCC[C@](C)(O[C@@H]1O[C@H](CO[C@@H]2OC[C@H](O)[C@H](O)[C@H]2O)[C@@H](O)[C@H](O)[C@H]1O)[C@H]1CC[C@]2(C)[C@@H]1[C@H](O)C[C@@H]1[C@@]3(C)CC[C@H](O[C@@H]4O[C@H](CO)[C@@H](O)[C@H](O)[C@H]4O[C@@H]4O[C@H](COC(=O)CC(=O)O)[C@@H](O)[C@H](O)[C@H]4O)C(C)(C)[C@@H]3CC[C@]12C
Activity (L6 [2]): Active

CC(C)=CCC[C@](C)(O[C@@H]1O[C@H](CO[C@@H]2O[C@@H](CO)[C@H](O)[C@H]2O)[C@@H](O)[C@H](O)[C@H]1O)[C@H]1CC[C@]2(C)[C@@H]1[C@H](O)C[C@@H]1[C@@]3(C)CC[C@H](O[C@@H]4O[C@H](CO)[C@@H](O)[C@H](O)[C@H]4O[C@@H]4O[C@H](COC(=O)CC(=O)O)[C@@H](O)[C@H](O)[C@H]4O)C(C)(C)[C@@H]3CC[C@]12C
EC50 (AMPK alpha2/beta1/gamma1): 16.8 to 2800 nM | fold change (FC) [1]: 1.7 to 4.7

CC(C)=CCC[C@](C)(O[C@@H]1O[C@H](CO)[C@@H](O)[C@H](O)[C@H]1O)[C@H]1CC[C@]2(C)[C@@H]1[C@H](O)C[C@@H]1[C@@]3(C)CC[C@H](O[C@@H]4O[C@H](CO)[C@@H](O)[C@H](O)[C@H]4O[C@@H]4O[C@H](CO)[C@@H](O)[C@H](O)[C@H]4O)C(C)(C)[C@@H]3CC[C@]12C [GINSENOSIDE RD]
EC50 (AMPK alpha2/beta1/gamma1): 16.8 to 2800 nM

COc1ccc2cc3[n+](cc2c1OC)CCc1cc2c(cc1-3)OCO2
Activity [4]: Active

CC(C)=CCC[C@](C)(O[C@@H]1O[C@H](CO[C@@H]2O[C@H](CO)[C@@H](OC(=O)CC(=O)O)[C@H](O)[C@H]2O)[C@@H](O)[C@H](O)[C@H]1O)[C@H]1CC[C@]2(C)[C@@H]1[C@H](O)C[C@@H]1[C@@]3(C)CC[C@H](O[C@@H]4O[C@H](CO)[C@@H](O)[C@H](O)[C@H]4O[C@@H]4O[C@H](CO)[C@@H](O)[C@H](O)[C@H]4O)C(C)(C)[C@@H]3CC[C@]12C
EC50 (AMPK alpha2/beta1/gamma1): 16.8 to 2800 nM | fold change (FC) [1]: 1.7 to 4.7
